Square brackets hold non-standard residues; d marks the D form. Peptide text beside a SMILES is read from it. * marks the point of attachment. Hydrocinnamoyl = O=C(CCc1ccccc1)*; Undecanoyl = CCCCCCCCCCC(=O)*; pGlu = O=C1CC[C@@H](C(=O)O)N1; Ac6c = NC1(C(=O)O)CCCCC1; Cbz = O=C(OCc1ccccc1)*; NHBn = c1ccc(CN*)cc1
Organism: Rattus norvegicus
Assay: Inhibition of rat recombinant Rab geranylgeranyltransferase at 100 uM in presence of canine Rab7 and rat REP1 NBD-FPP based continuous fluorimetric assay
Summary of the method: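 Continuous fluorometric assay in 96/384-well format: 3 μM Rab7, 3 μM REP1, 9 μM NBD-FPP and 400 nM RabGGTase, with or without inhibitor. […] IC50 was calculated from three independent measurements.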

inhibition [%]	Compound
51	CCCCCCCCCCC(=O)N[C@@H](Cc1c[nH]cn1)C(=O)N[C@@H](Cc1c[nH]cn1)C(=O)N[C@@H](Cc1ccc(O)cc1)C(=O)O (Undecanoyl-His-His-Tyr-OH)
89	O=C(CNC(=O)[C@@H]1CCCN1C(=O)c1coc(-c2ccccc2)n1)N[C@@H](Cc1ccc(O)cc1)C(=O)Nc1ccc(F)cc1F
84	CC[C@H](C)[C@H](NC(=O)c1ccc(-c2ccccc2)cc1)C(=O)N[C@@H](C(=O)N[C@@H](CCC(N)=O)C(=O)NN)C(C)C
101	COc1ccc(NC(=O)[C@H](CCC(N)=O)NC(=O)[C@H](Cc2ccccc2)NC(=O)[C@H](CO)NC(=O)CCc2ccccc2)cc1
63	COC(=O)[C@H](CO)NC(=O)CNC(=O)[C@H](CO)NC(=O)/C=C/c1ccc(F)cc1
32	CCCCCCCCCCC(=O)N[C@@H](Cc1ccc(O)cc1)C(=O)N[C@@H](Cc1c[nH]cn1)C(=O)N[C@@H](Cc1c[nH]cn1)C(=O)OC (Undecanoyl-Tyr-His-His-OMe)
75	CCCCCCCCCCCCCCCCNC(=O)[C@H](CC1CCCC1)NC(=O)[C@H](CCC(N)=O)NC(=O)[C@@H](NC(=O)CCC(O)CBr)[C@@H](C)O (some centres undefined)
86	CCCCCCCCCCCOc1ccc(C(=O)N[C@@H](Cc2ccc(O)cc2)C(=O)N[C@@H](Cc2ccc(O)cc2)C(=O)N[C@@H](Cc2ccc(O)cc2)C(=O)N(C)CCc2ccccn2)cc1
107	CCOC(=O)[C@H](CCC(N)=O)NC(=O)[C@H](Cc1ccccc1)NC(=O)[C@H](C)NC(=O)CCc1ccccc1 (Hydrocinnamoyl-Ala-Phe-Gln-OEt)
89	CCCCCCCCCCC(=O)NC(Cc1ccc(O)cc1)C(=O)N[C@@H](Cc1c[nH]cn1)C(=O)N[C@@H](Cc1c[nH]cn1)C(=O)NCC(O)CO (some centres undefined)
82	O=C(CNC(=O)[C@H](Cc1c[nH]cn1)NC(=O)OCc1ccccc1)N[C@@H](Cc1ccc(O)cc1)C(=O)Nc1nccs1
102	C=CCCCOC(=O)[C@H](CCC(N)=O)NC(=O)[C@H](Cc1ccccc1)NC(=O)[C@@H](NC(=O)/C=C/c1ccccc1)[C@@H](C)O
50	NC(=O)CC[C@H](NC(=O)[C@H](Cc1ccccc1)NC(=O)CNC(=O)CCc1ccccc1)C(=O)NC1CCCCC1
75	COc1ccc(C[C@@H](C(=O)N(C)[C@@H](Cc2ccccc2)C(=O)N2CCC(C(N)=O)CC2)N(C)C(=O)[C@@H](Cc2ccc(O)cc2)NC(=O)OCc2ccc([N+](=O)[O-])cc2)cc1
64	C[C@@H](O)[C@H](NC(=O)C(Br)C(Br)c1ccccc1)C(=O)N[C@@H](Cc1ccccc1)C(=O)N[C@@H](CCC(N)=O)C(=O)OCCCl (some centres undefined)
98	COC(=O)C1(NC(=O)[C@H](CCCCN)NC(=O)[C@H](CC(C)C)NC(=O)[C@@H]2CCC(=O)N2)CCCCC1 ([pGlu]LK[Ac6c]-OMe)
100	Cc1ccc(C(=O)OC[C@H](NC(=O)CNC(=O)[C@H](COC(=O)c2ccc(C)nc2)NC(=O)c2coc(-c3ccccc3)n2)C(=O)O)cn1
106	NC(=O)CC[C@H](NC(=O)[C@H](Cc1ccccc1)NC(=O)[C@H](CO)NC(=O)CCc1ccccc1)C(N)=O (Hydrocinnamoyl-Ser-Phe-Gln-NH2)
69	CC#CCOC(=O)[C@H](Cc1ccccc1)NC(=O)CNC(=O)[C@@H]1CCCN1C(=O)/C=C/c1ccccc1
112	CON(C)C(=O)[C@H](CCC(N)=O)NC(=O)[C@H](Cc1ccccc1)NC(=O)[C@H](C)NC(=O)CCc1ccccc1
97	O=C(CNC(=O)[C@H](Cc1ccc(O)cc1)NC(=O)c1ccc(F)cc1)N[C@@H](Cc1ccc(O)cc1)C(=O)Nc1ccccc1
108	C[C@H](NC(=O)[C@@H](NC(=O)c1ccc(-c2ccccc2)cc1)[C@@H](C)O)C(=O)N[C@@H](CCC(N)=O)C(=O)Nc1nccs1

inhibition [%]	Compound
32	CCCCCCCCCCC(=O)N[C@@H](Cc1ccc(O)cc1)C(=O)N[C@@H](Cc1cnc[nH]1)C(=O)N[C@@H](Cc1ccc(O)cc1)C(=O)NCCCn1ccnc1
89	NCCCC[C@H](NC(=O)CCc1ccccc1)C(=O)N[C@@H](Cc1c[nH]cn1)C(=O)N[C@@H](CO)C(=O)O (Hydrocinnamoyl-Lys-His-Ser-OH)
76	CCCCCCCCCCCOc1ccc(C(=O)N[C@@H](Cc2c[nH]cn2)C(=O)N[C@@H](Cc2ccc(O)cc2)C(=O)N[C@@H](Cc2ccccc2)C(=O)Nc2nccs2)cc1
75	O=C(/C=C/c1ccc(F)cc1)N[C@@H](CO)C(=O)N[C@@H](Cc1ccccc1)C(=O)N[C@@H](CO)C(=O)N1CCOCC1
109	C=CCOC(=O)[C@H](CO)NC(=O)CNC(=O)[C@H](Cc1ccccc1)NC(=O)c1coc(-c2ccccc2)n1
92	O=C(CNC(=O)[C@H](Cc1ccc(O)cc1)NCCc1ccc(F)cc1)N[C@@H](Cc1ccc(O)cc1)C(=O)N1CCOCC1
86	O=C(CNC(=O)[C@H](Cc1ccc(O)cc1)NC(=O)CCc1ccc(F)cc1)N[C@@H](Cc1ccc(O)cc1)C(=O)O
87	CCCCCCCCCCCOc1ccc(C(=O)N[C@@H](Cc2c[nH]cn2)C(=O)N[C@@H](Cc2c[nH]cn2)C(=O)N[C@@H](Cc2c[nH]cn2)C(=O)OC)cc1
102	CCCCCCCCCCCOc1ccc(C(=O)N[C@@H](Cc2ccc(O)cc2)C(=O)N[C@@H](Cc2ccc(O)cc2)C(=O)N[C@@H](Cc2c[nH]cn2)C(=O)O)cc1
73	CCCCCCCCCCC(=O)N[C@@H](Cc1ccc(O)cc1)C(=O)N[C@@H](Cc1c[nH]cn1)C(=O)N[C@@H](Cc1c[nH]cn1)C(=O)NCCCCN
84	CON(C)C(=O)[C@H](Cc1ccc(O)cc1)NC(=O)CNC(=O)[C@H](Cc1ccc(O)cc1)NC(=O)c1ccc(F)cc1
73	O=C(/C=C/c1ccc(F)cc1)N[C@@H](CO)C(=O)N[C@@H](Cc1ccccc1)C(=O)N[C@@H](CO)C(=O)Nc1ccccc1
85	NC(=O)[C@H](CO)NC(=O)CNC(=O)[C@H](CO)NC(=O)CCc1ccccc1 (Hydrocinnamoyl-Ser-Gly-Ser-NH2)
39	O=C(N[C@@H](Cc1c[nH]cn1)C(=O)N[C@@H](Cc1ccc(O)cc1)C(=O)N[C@@H](Cc1ccccc1)C(=O)O)OCc1ccccc1 (Cbz-His-Tyr-Phe-OH)
90	O=C(CNC(=O)[C@H](Cc1ccc(O)cc1)NC(=O)c1ccc(F)cc1F)N[C@@H](Cc1ccc(O)cc1)C(=O)O
90	O=C(CCc1ccccc1)N[C@@H](CO)C(=O)NCC(=O)N[C@@H](CO)C(=O)NCc1ccccc1 (Hydrocinnamoyl-Ser-Gly-Ser-NHBn)
44	C[C@@H](NC(=O)CCc1ccccc1)C(=O)N[C@@H](Cc1ccccc1)C(=O)N[C@@H](CCC(N)=O)C(=O)NC1CCCCC1
98	CC(C)C[C@H](NC(=O)[C@H](CO)NC(=O)[C@H](Cc1ccccc1)NC(=O)/C=C/c1ccc(F)cc1)C(N)=O
96	O=C(CCc1ccccc1)N[C@@H](CO)C(=O)N[C@@H](Cc1ccccc1)C(=O)N[C@@H](CO)C(=O)Nc1ccc(F)cc1F
89	C=CCCCOC(=O)[C@H](CCC(N)=O)NC(=O)[C@H](C)NC(=O)[C@@H](NC(=O)c1ccc(-c2ccccc2)cc1)[C@@H](C)O
70	O=C(CNC(=O)c1csc(-c2ccccc2)n1)N[C@@H](Cc1ccccc1)C(=O)N[C@@H](Cc1c[nH]cn1)C(=O)O
101	NCCOC(=O)[C@H](Cc1ccc(O)cc1)NC(=O)CNC(=O)[C@H](Cc1c[nH]cn1)NC(=O)OCc1ccccc1

From ChEMBL document CHEMBL1153722, “Design, synthesis, and characterization of peptide-based rab geranylgeranyl transferase inhibitors” (J Med Chem, 2009)
